# Results collected from several papers.
# Compare with care: the assays were run in different laboratories.
# Matrix: PAMPA
Structure (SMILES),conditions,Papp
CC(C)(C)OC(=O)c1ccc(O)cc1,"5 µM, pH 7.4",4.04 ×10⁻⁶ cm/s
C=C(CC(=O)OCOC(=O)OC(C)C)C(=O)OC,"10 µM, 4 h, pH 7.4",> 10 ×10⁻⁶ cm/s
Cc1c(S(=O)(=O)N2CCn3cccc3C2)cc(C(=O)NCc2cccnc2N2CCCC2)n1C,,27.6 ×10⁻⁶ cm/s
Cc1[nH]c(C)c(S(=O)(=O)Nc2ccc(C(F)(F)F)c(Cl)c2)c1C(=O)N(C)C,,11 ×10⁻⁶ cm/s
C=C(CC(=O)OCOC(=O)C(C)(C)C)C(=O)OC,"10 µM, 4 h, pH 7.4",> 10 ×10⁻⁶ cm/s
CCCCC(CC)COC(=O)c1ccc(O)cc1 (stereo not shown),"5 µM, pH 7.4",1.49 ×10⁻⁶ cm/s
Cc1c(S(=O)(=O)N2CCn3nccc3C2)cc(C(=O)NCc2c(F)ccc3cnn(C)c23)n1C,,25 ×10⁻⁶ cm/s
C=C(CC(=O)OCc1oc(=O)oc1C)C(=O)OC,"10 µM, 4 h",~15 ×10⁻⁶ cm/s
Cc1c(S(=O)(=O)N2CCc3c(cnn3C)C2)cc(C(=O)NCc2cccnc2N2CCCC2)n1C,,25 ×10⁻⁶ cm/s
CCCOC(=O)c1ccc(O)cc1,"5 µM, pH 7.4",7.04 ×10⁻⁶ cm/s
COc1ccccc1CNC(=O)c1cc(S(=O)(=O)N2CCn3nccc3C2)c(C)n1C,,22.9 ×10⁻⁶ cm/s
C=C(CC(=O)OCOC(=O)C(C)(C)C)C(=O)O,"10 µM, 4 h, pH 7.4",< 1 ×10⁻⁶ cm/s
CCCCCCCOC(=O)c1ccc(O)cc1,"5 µM, pH 7.4",1.9 ×10⁻⁶ cm/s
Cc1c(S(=O)(=O)N2CCC(C)CC2)cc(C(=O)NCc2cccnc2N2CCCC2)n1C,,32.8 ×10⁻⁶ cm/s
C=C(CC(=O)OC)C(=O)OCc1oc(=O)oc1C,"10 µM, 4 h",~15 ×10⁻⁶ cm/s
O=C(O)c1cc(/N=N/c2ccc(S(=O)(=O)Nc3ccccn3)cc2)ccc1O,4 h,0.077 ×10⁻⁶ cm/s
